Measurements: ChEMBL document CHEMBL1125582, “4-hydroxythiazole inhibitors of 5-lipoxygenase” (J Med Chem, 1991)
Blank lines part the entries; values can stand above or below the compound they belong to.

Assays:
[1] = target: T1, Polyunsaturated fatty acid 5-lipoxygenase (Homo sapiens, UniProt P09917); test: The compound was tested for the inhibition of 5-lipoxygenase (5-lo) in human whole blood (HWBL); type: tissue-based
T1 sequence (P09917 whole entry): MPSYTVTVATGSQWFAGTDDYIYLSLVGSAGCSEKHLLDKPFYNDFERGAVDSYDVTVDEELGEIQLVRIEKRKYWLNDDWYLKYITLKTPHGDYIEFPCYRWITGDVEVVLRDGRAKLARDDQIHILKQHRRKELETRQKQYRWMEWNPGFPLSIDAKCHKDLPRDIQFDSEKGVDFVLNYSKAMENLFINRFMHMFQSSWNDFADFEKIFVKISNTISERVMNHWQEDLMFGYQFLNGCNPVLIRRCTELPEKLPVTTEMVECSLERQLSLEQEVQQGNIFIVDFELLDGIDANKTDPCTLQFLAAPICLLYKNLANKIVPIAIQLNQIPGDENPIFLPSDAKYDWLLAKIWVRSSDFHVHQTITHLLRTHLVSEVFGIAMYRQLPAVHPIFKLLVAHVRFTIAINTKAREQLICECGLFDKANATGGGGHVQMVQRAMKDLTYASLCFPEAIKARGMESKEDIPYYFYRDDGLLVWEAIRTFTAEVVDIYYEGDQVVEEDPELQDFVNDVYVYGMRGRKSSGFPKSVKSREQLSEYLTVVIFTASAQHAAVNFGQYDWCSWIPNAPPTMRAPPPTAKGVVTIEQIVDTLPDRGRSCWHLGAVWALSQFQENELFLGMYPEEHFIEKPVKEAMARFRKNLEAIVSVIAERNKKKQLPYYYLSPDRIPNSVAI
Method in brief: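 Heparinized (20 units/mL) human blood preincubated 15 min at 37 °C with compound or vehicle. Challenged with A23187 in DMSO (final 50 μM) for 30 min, then chilled and centrifuged. Plasma extracted with 4 volumes methanol for at least 2 h at 3 °C. LTB₄ measured by RIA or EIA.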

[2] = target: T2, Polyunsaturated fatty acid 5-lipoxygenase (Rattus norvegicus, UniProt P12527); test: In vitro inhibition of 5-lipoxygenase (5-lo) from the 20000 g supernatant of RBI-1 cells; type: cell-based
T2 sequence (P12527 whole entry): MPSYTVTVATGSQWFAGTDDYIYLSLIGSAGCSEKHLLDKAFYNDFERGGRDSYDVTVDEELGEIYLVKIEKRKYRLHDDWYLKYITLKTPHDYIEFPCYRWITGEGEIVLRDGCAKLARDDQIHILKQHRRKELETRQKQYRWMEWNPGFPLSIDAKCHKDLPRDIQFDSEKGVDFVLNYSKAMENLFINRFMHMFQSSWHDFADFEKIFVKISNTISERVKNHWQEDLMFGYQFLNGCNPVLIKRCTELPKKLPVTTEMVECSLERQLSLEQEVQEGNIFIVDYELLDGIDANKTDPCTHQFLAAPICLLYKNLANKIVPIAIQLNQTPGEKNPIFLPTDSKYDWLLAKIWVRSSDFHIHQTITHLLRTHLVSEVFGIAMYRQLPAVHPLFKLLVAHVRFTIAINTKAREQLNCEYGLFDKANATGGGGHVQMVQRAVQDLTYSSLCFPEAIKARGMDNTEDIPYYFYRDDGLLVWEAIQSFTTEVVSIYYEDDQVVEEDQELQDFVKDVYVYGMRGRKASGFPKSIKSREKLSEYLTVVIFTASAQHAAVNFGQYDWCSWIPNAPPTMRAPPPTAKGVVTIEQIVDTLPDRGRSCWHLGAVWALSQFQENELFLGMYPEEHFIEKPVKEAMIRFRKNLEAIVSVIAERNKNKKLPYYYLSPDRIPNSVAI

[3] = target: T2, Polyunsaturated fatty acid 5-lipoxygenase; test: The compound was tested for the inhibition of 5-lipoxygenase (5-lo) in homogenized rat basophilic leukemia (RBL-1) cells; type: cell-based
Method in brief: (§1)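 20000g supernatant of homogenized RBL-1 cells (7.5 × 10⁶ cell equiv/mL) preincubated 20 min at 37 °C with inhibitor or 2% Me₂SO vehicle in pH 6.8 BES/PIPES buffer with EDTA, NaCl, 0.7 mM CaCl₂. Reaction started with 66 μM [¹⁴C]arachidonic acid. [¹⁴C]-5-HETE counted by scintillation, corrected for [³H]-5-HETE recovery.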

[4] = target: T3, Polyunsaturated fatty acid 5-lipoxygenase (Rattus norvegicus) (UniProt P12527); test: The compound was tested for the in vitro inhibition of 5-lipoxygenase (5-lo) from the 20000 g supernatant of RBI-1 cells at a concentration of 32 uM; type: cell-based
T3 sequence (whole entry): T2 sequence (P12527 whole entry)
Method in brief: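 RBL-1 cell homogenate, 20000g supernatant (7.5 × 10⁶ cell equiv/mL), preincubated 20 min at 37 °C with inhibitor or 2% Me₂SO vehicle in pH 6.8 BES/PIPES/EDTA/NaCl/CaCl₂ buffer; reaction started with 66 μM [¹⁴C]arachidonic acid. [¹⁴C]-5-HETE counted by scintillation, corrected by [³H]-5-HETE recovery; percent reduction vs control, single 32 μM concentration.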

[5] = target: T2, Polyunsaturated fatty acid 5-lipoxygenase; test: The compound was tested for the in vitro inhibition of 5-lipoxygenase from the 20000 g supernatant of RBI-1 cells; type: cell-based; method in brief: as §1

- IC50 [1]: 2200 nM
- IC50 [2]: 3300 nM
- IC50 [3]: 1400 nM
Compound: CCCOC(=O)Oc1nc(-c2ccccc2)sc1CCC

Compound: COP(=O)(OC)Oc1nc(-c2ccccc2)sc1-c1ccccc1
- inhibition [4]: 14%

- IC50 [5]: 4400 nM
Compound: CN(O)C(=O)Cc1sc(-c2ccccc2)nc1O
